# High-throughput results deposited in PubChem BioAssay by The Scripps Research Institute Molecular Screening Center.
# An excerpt weighted towards active compounds, which were near 1.9% of everything screened.
# EBNA-1 inh = blocks EBNA-1 binding to DNA. 300,000 tested, 0.34% active. EBNA-1 DNA binding, fluorescence polarization. inhibition, % at 14.8 µM; in the data active = inhibition above about 28%
# ZTA DNA inh = counter-screen for EBNA-1 inhibitors: inhibitors of Epstein-Barr virus ZTA. P03206. ZTA-DNA binding, fluorescence polarization. inhibition, % at 11 µM. 320,000 tested, 0.15% active. AID 2234; in the data active = inhibition above about 33%
# Target sequence (P03206 whole entry, looked up): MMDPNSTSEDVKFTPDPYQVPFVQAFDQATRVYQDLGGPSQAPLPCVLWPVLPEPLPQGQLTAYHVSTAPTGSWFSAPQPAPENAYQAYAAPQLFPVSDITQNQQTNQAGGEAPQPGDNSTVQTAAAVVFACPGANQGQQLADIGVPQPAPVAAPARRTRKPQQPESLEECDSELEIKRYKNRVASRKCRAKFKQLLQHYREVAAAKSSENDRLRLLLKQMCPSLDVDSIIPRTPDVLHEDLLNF
# PP1 counter = blocks human PP1-alpha phosphatase, a PP5 counter-screen | inhibition, % at 6.7 µM | 320,000 tested, 0.9% active | purified PP1alpha, OMFP fluorescence | P62136 | AID 2235;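 active = inhibition above the mean inhibition of all tested compounds plus 3 SD, computed separately for each screening campaign, cut at about 15% in these data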
# Target sequence (P62136 whole entry, looked up): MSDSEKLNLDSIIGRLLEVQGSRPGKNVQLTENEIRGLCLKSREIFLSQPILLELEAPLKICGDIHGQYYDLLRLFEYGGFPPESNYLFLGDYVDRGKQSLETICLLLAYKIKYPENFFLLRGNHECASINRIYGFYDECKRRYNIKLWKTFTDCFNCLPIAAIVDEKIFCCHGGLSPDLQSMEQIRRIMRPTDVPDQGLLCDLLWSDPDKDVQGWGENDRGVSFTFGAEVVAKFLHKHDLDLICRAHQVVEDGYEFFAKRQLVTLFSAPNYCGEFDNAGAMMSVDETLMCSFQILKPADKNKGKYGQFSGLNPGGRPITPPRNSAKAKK
# NS3 helicase inh = HCV NS3 helicase inhibition. NS3 helicase DNA unwinding, Cy5 molecular beacon fluorescence. inhibition, % at 10.9 µM. 290,000 tested, 0.56% active;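 active = inhibition above the mean of all tested compounds plus 3 SD, set per campaign, cut at about 35% in these data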;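 note: 0% = DMSO wells and 100% = thioflavine S control wells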
#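 Material: hepatitis C virus NS3 helicase domain fragment enzyme; measured by: Cy5 fluorescence, 0 and 60 min reads; control set: DMSO and thioflavine S; incubation: 60 min unwinding reaction at 25 °C after ATP addition; read-out basis: % inhibition from 60/0 min fluorescence ratio, DMSO 0%, thioflavine S 100%; repeats: singlicate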
# core dimer inh = blocks dimerization of HCV core protein; TR-FRET GST/Flag-core106 dimerization, 1536-well; inhibition, % at 5 µM; 300,000 tested, 0.33% active; AID 1899;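 active = inhibition above the mean of all tested compounds plus 3 SD, set per screening campaign, cut at about 45% in these data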
#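 Assay system: GST-tagged and Flag-tagged HCV core protein residues 1-106 / Times: compound-protein-antibody incubation 4 h at 22.5 °C / Signal: time-resolved FRET, ex 340 nm, em 617 and 671 nm / Evaluation: % inhibition based on acceptor/donor emission ratio / Benchmarks: wells lacking GST-core106 and wells with excess unlabelled core106 / Repeats: singlicate, one well per compound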
# PP1 confirm = confirmation of human PP1 phosphatase inhibitors | shares compounds with PP1 counter | purified PP1alpha, OMFP substrate fluorescence | inhibition, % at 6.7 µM | 1,900 tested, 52% active | AID 2358;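 active = mean PP1 inhibition above a set limit taken from the earlier primary screen, cut at about 15% in these data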
# PP5 counter = PP5 phosphatase inhibition, counter-screen for PP1 inhibitors; AID 2360; inhibition, % at 6.7 µM; purified PP5c, OMFP fluorescence; 1,900 tested, 4% active; shares compounds with PP1 counter;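 active = mean PP5 inhibition over triplicate wells above about 9.5% taken from the earlier PP1 screen, limit read from the data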
# * hit, by the source's call; / = not tested or not shown.
SMILES,EBNA-1 inh,ZTA DNA inh,PP1 counter,NS3 helicase inh,core dimer inh,PP1 confirm,PP5 counter
CCOC(=O)c1ccc(NS(=O)(=O)c2ccc(Cl)nc2)cc1,5,16,-54,-10,5,2,2
O=C(N/N=C/c1ccc2c(c1)OCO2)c1ccc(NC(=O)c2ccc(F)cc2)cc1,-2,0,19*,-12,10,30*,-3
O=C(CCC(=O)N1CCOCC1)NCc1cccc(C(F)(F)F)c1,/,3,-6,/,/,/,/
O=C1C(Cc2ccccc2)Nc2ncnc(N3CCN(c4ccccc4)CC3)c2N1Cc1ccccc1 (stereo not given),-2,-4,14,/,18,/,/
Cc1cc(C)c2nc(N3C(=O)C(O)=C(C(=O)c4ccco4)C3c3ccco3)sc2c1 (stereo not given),14,17,32*,9,12,31*,1
COc1ccccc1N1CCN(C(=O)c2ccc3nc(-c4ccco4)c(-c4ccco4)nc3c2)CC1,-2,-7,4,29,25,/,/
Cc1cc(/C=C\c2ccc3cc(N(C)C)ccc3[n+]2C)c(C)n1-c1ccccc1,6,20,34*,/,40,8,4
NC(N)=N/N=C/c1ccccc1,2,12,-1,3,-4,/,/
Cc1ccc(C(=O)C2=C(O)C(=O)N(Cc3ccccc3)C2c2cccnc2)o1 (stereo not given),4,2,3,-1,4,/,/
O=C(N/N=C\c1c(O)ccc2ccccc12)c1ccc(Cn2cccn2)o1,-5,13,5,0,-5,/,/
CSCCC(NC(=O)c1ccc([N+](=O)[O-])cc1Cl)C(=O)OCC(=O)NC(=O)CN1CCCC1=O (stereo not given),-1,-4,39*,/,-5,-1,-3
O=C(COc1ccc([N+](=O)[O-])cc1)Nc1cc(S(=O)(=O)N2CCCCC2)ccc1N1CCCCC1,13,1,0,/,18,/,/
Nc1nc(-c2ccccc2)[nH]c(=O)c1N,0,-1,7,4,0,/,/
CC(C)[C@H](NC(=O)[C@H](Cc1ccccc1)n1c(=O)[nH]c2ccccc2c1=O)C(=O)N1CCC[C@@H]1C(=O)O,6,6,-2,4,1,/,/
Cc1ccc2nc(-c3ccc(SCC(=O)Nc4nnc(C)s4)nc3)[nH]c2c1,19,0,20*,-26,-1,25*,-2
Cc1ccc(NC(=O)Nc2cccc(C)n2)cc1,12,10,2,3,-3,/,/
CCOC(=O)c1c(NC(=O)Cn2nc(C(=O)O)c3ccccc3c2=O)sc(C)c1C,9,-2,1,6,12,/,/
C#CCOCCOCCOCCNc1nc(N2CCN(C(=O)CCCCCCCCCCNC(=O)[C@H]([C@@H](C)CC)n3cc(CCCCN=C(N)N)nn3)CC2)nc(N2CCN(C(=O)CCCCCCCCCCNC(=O)[C@H](CO)n3cc(CCCCCN)nn3)CC2)n1,5,22,73*,/,4,45*,2
O=C(Nc1nc(-c2ccco2)c(-c2ccco2)s1)c1cnccn1,11,17,23*,/,69*,12,-2
O=C(O)COc1ccccc1/C=N/Nc1ccc(S(=O)(=O)Nc2ccc(Cl)cc2)cc1[N+](=O)[O-],7,6,19*,-23,16,14,-3
Cc1ccc(OCC(=O)N/N=C/c2ccc([N+](=O)[O-])o2)cc1,8,-11,-2,13,-10,/,/
COc1ccc(NC(=O)CN2C(=O)NC(C)(c3ccccc3)C2=O)cc1Cl (stereo not given),6,5,-88,6,7,1,2
Cc1noc(/C=C/c2ccco2)c1S(=O)(=O)N1CCC(C(=O)N(C)Cc2ccccc2)CC1,0,-6,19*,13,29,11,0
c1ccc(CNc2nc(-c3ccccn3)nc3ccccc23)cc1,12,-5,39*,-74,-7,40*,1
CN(CC1CCCO1)S(=O)(=O)c1ccc(C(=O)Nc2nc(-c3ccccn3)cs2)cc1 (stereo not given),9,13,29*,-6,-20,28*,-3
SMILES,EBNA-1 inh,ZTA DNA inh,PP1 counter,NS3 helicase inh,core dimer inh,PP1 confirm,PP5 counter
CC(=O)C1=C(O)C(=O)N(c2cccc(Br)c2)C1c1ccc(Br)cc1 (stereo not given),9,14,29*,36,10,25*,-3
O=C(Nc1nc(-c2ccccn2)cs1)c1cccc(-n2cnnn2)c1,4,-3,27*,17,7,21*,-2
Cc1ccc(C(C)C)c(OCc2ccc(C(=O)N/N=C/c3ccc(O)cc3O)cc2)c1,10,11,26*,1,4,34*,-2
CC(C)CCNC(=O)C12CN(Cc3ccccc3)CC1C(c1cccc([N+](=O)[O-])c1)=NO2 (stereo not given),-5,-3,2,24,-5,/,/
Oc1c(C(c2ccc(Cl)cc2)N2CCCC2)cc(Cl)c2cccnc12 (stereo not given),-3,-15,25*,26,-1,22*,-2
Cc1ccc(OCc2n[nH]c(=S)n2-c2ccc(Cl)cc2)cc1,1,-12,-2,13,0,/,/
N#Cc1c(-c2ccco2)cc(-c2ccccc2)[nH]c1=O,5,-9,10,8,4,/,/
Nc1cc2nc3ccccc3oc-2cc1=O,3,-4,19*,28,-24,2,7
CCC(C)c1ccc(NC(=S)N2CCN(S(C)(=O)=O)CC2)cc1 (stereo not given),5,-5,-5,0,-9,/,/
CCOC(=O)CSc1nc(N)c(C#N)c(-c2ccc(OC)cc2)c1C#N,0,16,4,-11,16,/,/
COC(=O)c1cc(CNC(=O)c2sccc2-c2ccccc2)ccc1OC,7,-5,-5,-9,4,/,/
C#CCn1c(=NC(=O)c2ccccc2[N+](=O)[O-])sc2cc(S(C)(=O)=O)ccc21,11,11,-3,1,5,/,/
O=C(NCCCCc1ccccc1)C12CN(Cc3ccccc3)CC1C(c1ccc([N+](=O)[O-])cc1)=NO2 (stereo not given),-11,24,7,-15,6,/,/
CCOc1ccccc1NC(=O)CSc1nc2nc(-c3cccs3)cc(C(F)(F)F)c2c(=O)[nH]1,6,12,21*,24,26,15,2
O=C(COC(=O)/C=C/c1ccccc1)Nc1nnc(-c2ccccc2)o1,8,10,24*,/,6,30*,-4
CCCOc1ccc(C(=O)NC(=S)NNC(=O)c2c(-c3ccccc3)noc2C)cc1,-10,-11,18*,3,1,1,-1
CCCC(=O)NC(c1cccs1)c1cc([N+](=O)[O-])c2cccnc2c1O (stereo not given),2,7,18*,13,3,16*,6
CCOc1cccc(C(=O)Nc2ccc(N3CCN(S(C)(=O)=O)CC3)cc2)c1,2,4,2,1,7,/,/
COc1ccc(/C=N/Nc2nc(C(=O)O)cs2)cc1,-2,7,20*,8,-9,10,-2
COc1cc2c(cc1OC)C(C)N(S(=O)(=O)c1cn(C)c(C)n1)CC2 (stereo not given),-7,-1,-3,9,0,/,/
CC(OC(=O)c1ccc(OCC2CCCO2)cc1)C(=O)N(C)Cc1ccccc1 (stereo not given),1,18,0,/,3,/,/
